Reference: ChEMBL document CHEMBL3244396, “Synthesis and antileukemic activity of 5-substituted 2,3-dihydro-6,7-bis(hydroxymethyl)-1H-pyrrolizine diesters” (J Med Chem, 1977)

Tests used:
[1] = test system: P388; assay: Antitumor activity against mouse P388 cells allografted in female CDF1 mouse assessed as change in body weight at 200 mg/kg, ip administered daily for 9 days as saline with Tween-80 solution starting 24 hrs after tumor inoculation; assay type: functional; conditions: route intraperitoneal
How it was run: (§1)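 Ascitic fluid carrying P388 cells was inoculated ip. Compound was given ip in nine daily doses, starting 24 h after inoculation, in Klucel (hydroxypropylcellulose) suspension or in saline with Tween-80. Body-weight difference (treated minus control) was recorded on day 5. Survival was scored as %T/C of median survival time, and 30-day survival counted as cure.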

[2] = test system: Mus musculus; assay: Toxicity in male CDF1 mouse allografted with mouse P388 cells assessed as animal survival at 12.5 mg/kg, ip administered daily for 9 days as saline with Tween-80 solution starting 24 hrs after tumor inoculation; assay type: organism-based; parameters: dose 12.5 mg/kg, route intraperitoneal; conditions: in vivo
How it was run: (§2)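 P-388 leukemia ascitic fluid implanted ip. Compound dosed ip in saline with Tween-80 vehicle, once daily for nine doses from 24 h after tumor inoculation. Acute toxicity scored as toxicity-day survivors per group. Survival was followed up to 30 days, with 30-day survival counted as "cure". Follows NCI screening protocols.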

[3] = test system: P388; assay: Antitumor activity against mouse P388 cells allografted in male CDF1 mouse assessed as disease cures by measuring 30-days host survival at 25 mg/kg, ip administered daily for 9 days as saline with Tween-80 solution starting 24 hrs after tumor inoculation relative to control; assay type: functional; conditions: route intraperitoneal
How it was run: (§3)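 P388 ascitic cell inoculum given ip to CDF1 mice of the sex in each line. Nine daily ip doses in saline with Tween-80 as vehicle, starting 24 h after inoculation. Median survival time expressed as %T/C (>125 significant); "cure" defined as 30-day survival.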

[4] = test system: P388; assay: Antitumor activity against mouse P388 cells allografted in male CDF1 mouse assessed as change in body weight at 12.5 mg/kg, ip administered daily for 9 days as saline with Tween-80 solution starting 24 hrs after tumor inoculation; assay type: functional; conditions: route intraperitoneal; how it was run: as §1
[5] = test system: P388; assay: Antitumor activity against mouse P388 cells allografted in female CDF1 mouse assessed as change in body weight at 400 mg/kg, ip administered daily for 9 days as saline with Tween-80 solution starting 24 hrs after tumor inoculation; assay type: functional; conditions: route intraperitoneal; how it was run: as §1
[6] = test system: P388; assay: Antitumor activity against mouse P388 cells allografted in female CDF1 mouse assessed as change in body weight at 25 mg/kg, ip administered daily for 9 days as saline with Tween-80 solution starting 24 hrs after tumor inoculation; assay type: functional; conditions: route intraperitoneal; how it was run: as §1
[7] = test system: P388; assay: Antitumor activity against mouse P388 cells allografted in female CDF1 mouse assessed as change in body weight at 50 mg/kg, ip administered daily for 9 days as saline with Tween-80 solution starting 24 hrs after tumor inoculation; assay type: functional; conditions: route intraperitoneal; how it was run: as §1
[8] = test system: P388; assay: Antitumor activity against mouse P388 cells allografted in female CDF1 mouse assessed as change in body weight at 12.5 mg/kg, ip administered daily for 9 days as saline with Tween-80 solution starting 24 hrs after tumor inoculation; assay type: functional; conditions: route intraperitoneal; how it was run: as §1
[9] = test system: Mus musculus; assay: Toxicity in male CDF1 mouse allografted with mouse P388 cells assessed as animal survival at 6.25 mg/kg, ip administered daily for 9 days as saline with Tween-80 solution starting 24 hrs after tumor inoculation; assay type: organism-based; parameters: dose 6.25 mg/kg, route intraperitoneal; conditions: in vivo; how it was run: as §2
[10] = test system: Mus musculus; assay: Toxicity in female CDF1 mouse allografted with mouse P388 cells assessed as animal survival at 12.5 mg/kg, ip administered daily for 9 days as saline with Tween-80 solution starting 24 hrs after tumor inoculation; assay type: organism-based; parameters: dose 12.5 mg/kg, route intraperitoneal; conditions: in vivo; how it was run: as §2
[11] = test system: P388; assay: Antitumor activity against mouse P388 cells allografted in male CDF1 mouse assessed as change in body weight at 6.25 mg/kg, ip administered daily for 9 days as saline with Tween-80 solution starting 24 hrs after tumor inoculation; assay type: functional; conditions: route intraperitoneal; how it was run: as §1
[12] = test system: P388; assay: Antitumor activity against mouse P388 cells allografted in male CDF1 mouse assessed as change in body weight at 25 mg/kg, ip administered daily for 9 days as saline with Tween-80 solution starting 24 hrs after tumor inoculation; assay type: functional; conditions: route intraperitoneal; how it was run: as §1
[13] = test system: P388; assay: Antitumor activity against mouse P388 cells allografted in male CDF1 mouse assessed as change in body weight at 50 mg/kg, ip administered daily for 9 days as saline with Tween-80 solution starting 24 hrs after tumor inoculation; assay type: functional; conditions: route intraperitoneal; how it was run: as §1
[14] = test system: P388; assay: Antitumor activity against mouse P388 cells allografted in female CDF1 mouse assessed as change in body weight at 100 mg/kg, ip administered daily for 9 days as saline with Tween-80 solution starting 24 hrs after tumor inoculation; assay type: functional; conditions: route intraperitoneal; how it was run: as §1
[15] = test system: P388; assay: Antitumor activity against mouse P388 cells allografted in female CDF1 mouse assessed as disease cures by measuring 30-days host survival at 12.5 mg/kg, ip administered daily for 9 days as saline with Tween-80 solution starting 24 hrs after tumor inoculation relative to control; assay type: functional; conditions: route intraperitoneal; how it was run: as §3
[16] = test system: P388; assay: Antitumor activity against mouse P388 cells allografted in male CDF1 mouse assessed as disease cures by measuring 30-days host survival at 12.5 mg/kg, ip administered daily for 9 days as saline with Tween-80 solution starting 24 hrs after tumor inoculation relative to control; assay type: functional; conditions: route intraperitoneal; how it was run: as §3
[17] = test system: P388; assay: Antitumor activity against mouse P388 cells allografted in female CDF1 mouse assessed as disease cures by measuring 30-days host survival at 25 mg/kg, ip administered daily for 9 days as saline with Tween-80 solution starting 24 hrs after tumor inoculation relative to control; assay type: functional; conditions: route intraperitoneal; how it was run: as §3
[18] = test system: Mus musculus; assay: Toxicity in female CDF1 mouse allografted with mouse P388 cells assessed as animal survival at 400 mg/kg, ip administered daily for 9 days as saline with Tween-80 solution starting 24 hrs after tumor inoculation; assay type: organism-based; parameters: dose 400 mg/kg, route intraperitoneal; conditions: in vivo; how it was run: as §2
[19] = test system: P388; assay: Antitumor activity against mouse P388 cells allografted in female CDF1 mouse assessed as disease cures by measuring 30-days host survival at 6.25 mg/kg, ip administered daily for 9 days as saline with Tween-80 solution starting 24 hrs after tumor inoculation relative to control; assay type: functional; conditions: route intraperitoneal; how it was run: as §3
[20] = test system: P388; assay: Antitumor activity against mouse P388 cells allografted in female CDF1 mouse assessed as change in body weight at 6.25 mg/kg, ip administered daily for 9 days as saline with Tween-80 solution starting 24 hrs after tumor inoculation; assay type: functional; conditions: route intraperitoneal; how it was run: as §1
[21] = test system: Mus musculus; assay: Toxicity in male CDF1 mouse allografted with mouse P388 cells assessed as animal survival at 25 mg/kg, ip administered daily for 9 days as saline with Tween-80 solution starting 24 hrs after tumor inoculation; assay type: organism-based; parameters: dose 25 mg/kg, route intraperitoneal; conditions: in vivo; how it was run: as §2
[22] = test system: Mus musculus; assay: Toxicity in female CDF1 mouse allografted with mouse P388 cells assessed as animal survival at 200 mg/kg, ip administered daily for 9 days as saline with Tween-80 solution starting 24 hrs after tumor inoculation; assay type: organism-based; parameters: dose 200 mg/kg, route intraperitoneal; conditions: in vivo; how it was run: as §2
[23] = test system: P388; assay: Antitumor activity against mouse P388 cells allografted in male CDF1 mouse assessed as disease cures by measuring 30-days host survival at 6.25 mg/kg, ip administered daily for 9 days as saline with Tween-80 solution starting 24 hrs after tumor inoculation relative to control; assay type: functional; conditions: route intraperitoneal; how it was run: as §3
[24] = test system: Mus musculus; assay: Toxicity in female CDF1 mouse allografted with mouse P388 cells assessed as animal survival at 6.25 mg/kg, ip administered daily for 9 days as saline with Tween-80 solution starting 24 hrs after tumor inoculation; assay type: organism-based; parameters: dose 6.25 mg/kg, route intraperitoneal; conditions: in vivo; how it was run: as §2
[25] = test system: Mus musculus; assay: Toxicity in female CDF1 mouse allografted with mouse P388 cells assessed as animal survival at 25 mg/kg, ip administered daily for 9 days as saline with Tween-80 solution starting 24 hrs after tumor inoculation; assay type: organism-based; parameters: dose 25 mg/kg, route intraperitoneal; conditions: in vivo; how it was run: as §2

CCNC(=O)OCc1c(COC(=O)NCC)c(-c2ccc(Cl)c(Cl)c2)n2c1CCC2
Activity [1]: -1.4 g | Activity [2]: Non-toxic | T/C [3]: 165% | Activity [4]: -2.5 g | Activity [5]: -1.4 g | Activity [6]: -2.4 g | Activity [7]: -4.4 g | Activity [8]: -1.8 g | Activity [9]: Non-toxic | Activity [10]: Non-toxic | Activity [11]: -2.1 g | Activity [12]: -4.4 g | Activity [13]: -8 g | Activity [14]: -3 g | T/C [15]: 170% | T/C [16]: 168% | T/C [17]: 103% | Activity [18]: Toxic | T/C [19]: 154% | Activity [20]: -1.8 g | Activity [21]: Non-toxic | Activity [22]: Toxic | T/C [23]: 168% | Activity [24]: Non-toxic | Activity [25]: Non-toxic
